This is an account of results in ChEMBL document CHEMBL1124006, “Synthesis and cognition activating properties of some mono- and bicyclic lactam derivatives” (1988).

Values joined by “and” are separate entries in the source; they are usually repeats but may differ in a detail not shown here. Equal values may be shown once. Some results are limits rather than exact numbers.

Assay [1] deals with Mus musculus. Nature of the assay: Maximal Electroshock seizure (% of animals without seizures) at the dose of 1000 mg/kg lactam derivatives on mice. Format: functional. The method, boiled down: (§1)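 Swiss mice of both sexes, 10 per dose, ip in 1% Tween 80. Maximal electroshock set to kill 50% of controls (60 mA, 0.4 s, 0.6 ms pulse width). Mice without seizures counted as protected; percent protected.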

Assay [2] deals with Mus musculus. Nature of the assay: Maximal Electroshock seizure (% of animals without seizures) at the dose of 500 mg/kg lactam derivatives on mice. The assay is classed as functional. The method, boiled down:
(§2)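 Swiss mice (5 male, 5 female per dose, 22 ± 2 g) dosed ip in 1% Tween 80, with vehicle controls. Maximal electroshock set to kill 50% of controls: 60 mA, 0.4 s shock, 0.6 ms pulse width. Read-out: percent of animals without seizures.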

Assay [3] has as its system Mus musculus. Nature of the assay: Motor coordination in rotarod test performed (total number of falls in 3 min) at the dose of 1000 mg/kg lactam derivatives on mice. Format: functional. Put shortly: (§3)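 Rota-rod motor coordination in Swiss mice (10 per dose, sexes mixed, 22 ± 2 g), dosed ip in 1% Tween 80 against vehicle controls. Falls counted per animal, mean ± SD; t test vs vehicle. The table footer gives 3 min and the method gives a 100 s observation period.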

Assay [4] has as its system Mus musculus. Briefly: Motor coordination in rotarod test performed (total number of falls in 3 min) at the dose of 500 mg/kg lactam derivatives on mice. The assay is classed as functional. The method, boiled down: as §3
In assay [5] the test system is Mus musculus. Briefly: Exploratory activity in hole board at the dose of 1000 mg/kg lactam derivatives on mice. Format: functional. The method, boiled down:
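Swiss mice of both sexes, 22 ± 2 g, 10 per dose, ip in 1% Tween 80. Hole board (Boissier and Simon); holes explored in 5 min counted by infrared device; mean ± SD.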

Assay [6] deals with Mus musculus. Nature of the assay: Exploratory activity in hole board at the dose of 500 mg/kg lactum derivatives on mice. Format: functional. Put shortly: (§4)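 Swiss inbred mice (male and female, 22 ± 2 g), 10 per dose (5 of each sex), given ip in 1% Tween 80; controls got vehicle only. Boissier–Simon hole board with infrared detection: total holes explored per animal in 5 min, mean ± SD. t test vs vehicle.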

Assay [7] concerns Mus musculus. Briefly: Spontaneous motor activity in open field at the dose of 500 mg/kg on mice. The assay is classed as functional. Put shortly: (§5)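 Open-field activity in male and female Swiss mice (22 ± 2 g, 10 per dose), compound given ip in 1% Tween 80 with vehicle-only controls. Tested 15 min after injection: total movements per animal in 5 min, mean ± SD; t test vs vehicle.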

The subject of assay [8] is Mus musculus. Briefly: Traction test (times in seconds on the horizontal wire with forelegs) performed at the dose of 1000 mg/kg lactam derivatives on mice. Format: functional. The method, boiled down: (§6)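 Boissier–Simon traction test in Swiss mice (5 male plus 5 female per dose, 22 ± 2 g), dosed ip in 1% Tween 80, with vehicle controls. Read-out: time in seconds each mouse stays hanging by its forelegs on a horizontal wire, mean ± SD; t test vs vehicle.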

In assay [9] the test system is Mus musculus. Briefly: Traction test (times in seconds on the horizontal wire with forelegs) performed at the dose of 500 mg/kg lactam derivatives on mice. Format: functional. Put shortly:
as §6

Assay [10] concerns Mus musculus. Nature of the assay: Spontaneous motor activity in open field at the dose of 1000 mg/kg on mice. Format: functional. Put shortly: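 Swiss mice, male and female, 22 ± 2 g, 10 per dose (5 each sex). Dosed ip in 1% Tween 80, doses up to 1000 mg/kg. Open field 15 min after injection; total movements in 5 min; mean ± SD, t test.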
For assay [11], the system named is Rattus norvegicus. Briefly: Effect of lactam derivative on retention in one-trial passive avoidance test in rats tested at equimolar doses to 100 mg/kg ip of piracetam. Particulars: at 100 mg/kg. Set-up: dose 100 mg/kg. The assay is classed as functional, organism-based. The method, boiled down: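 Male Sprague-Dawley rats, 250-300 g, 8 per group, dosed ip twice for 2 days, equimolar to 100 mg/kg piracetam. Trained to avoid dark compartment, 720 μA footshock for 15 s; retested 24 h later with grid off. Rats avoiding dark side 0.2-3 min counted as remembering; percent retention.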

Assay [12] relates to Rattus norvegicus. Nature of the assay: Retention time was measured at equimolar doses to 100 mg/kg ip of piracetam. Set-up: dose 100 mg/kg. Format: functional, organism-based. Put shortly:
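Male Sprague-Dawley rats, 8 per group, ip twice for 2 days, equimolar to 100 mg/kg piracetam. Footshock 720 μA, 15 s; retest 24 h later. For remembering rats, retention time T = T' − T0, light-compartment time at retest minus time at acquisition; mean ± SD, t test.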

In assay [13] the test system is Mus musculus. Briefly: Maximal Electroshock seizure (% of animals without seizures) at the dose of 1000 mg/kg on mice. Format: functional. Put shortly:
as §1

Assay [14] relates to Mus musculus. Briefly: Maximal Electroshock seizure (% of animals without seizures) at the dose of 500 mg/kg on mice. The assay is classed as functional. Put shortly:
as §2

The subject of assay [15] is Mus musculus. Nature of the assay: Motor coordination in rotarod test performed (total number of falls in 3 min) at the dose of 1000 mg/kg on mice (statistical significance test). The assay is classed as functional. The method, boiled down:
as §3

The subject of assay [16] is Mus musculus. Nature of the assay: Motor coordination in rotarod test performed (total number of falls in 3 min) at the dose of 500 mg/kg on mice. The assay is classed as functional. Put shortly: as §3
Assay [17] relates to Mus musculus. Briefly: Exploratory activity in hole board at the dose of 1000 mg/kg on mice (statistical significance test). Format: functional. Put shortly: as §4
In assay [18] the test system is Mus musculus. Briefly: Spontaneous motor activity in open field at the dose of 1000 mg/kg on mice (statistical significance test). The assay is classed as functional. Put shortly:
as §5

Assay [19] has as its system Mus musculus. Nature of the assay: Traction test (times in seconds on the horizontal wire with forelegs) performed at the dose of 1000 mg/kg on mice (statistical significance test). The assay is classed as functional. Put shortly:
as §6

The test system of assay [20] is Mus musculus. Nature of the assay: Traction test (times in seconds on the horizontal wire with forelegs) performed at the dose of 500 mg/kg on mice (statistical significance test). The assay is classed as functional. The method, boiled down:
as §6

Assay [21] deals with Mus musculus. Briefly: Motor coordination in rotarod test performed (total number of falls in 3 min) at the dose of 1000 mg/kg on mice. Format: functional.
Assay [22] deals with Mus musculus. Briefly: Traction test (times in seconds on the horizontal wire with forelegs) performed at the dose of 1000 mg/kg on mice. The assay is classed as functional. Put shortly:
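Swiss mice of both sexes, 10 per dose, ip in 1% Tween 80. Boissier and Simon traction test; time spent hanging by forelegs on a horizontal wire, in seconds; mean ± SD.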

Assay [23] relates to Rattus norvegicus. Briefly: Effect of tested at dose of 100 mg/kg in the water- maze test after 30 minutes (day 4). The assay is classed as functional.
Assay [24] concerns Rattus norvegicus. Briefly: Effect of tested at dose of 100 mg/kg in the water- maze test after 60 minutes (day 4). The assay is classed as functional. The method, boiled down:
(§7)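 Male Sprague-Dawley rats, 250-300 g, 10 per group; day 1 selects rats unable to leave the water maze within 5 min. Drug dosed ip twice daily on days 2-4, equimolar to 100 mg/kg piracetam. On day 5, two doses 30 min apart, then transtemporal ECS (60 mA/0.2 s). Mazes run 15, 60, 240 min after shock. Errors (reversals plus wrong entrances) and exit time recorded; mean ± SD, t test.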

Assay [25] relates to Rattus norvegicus. Nature of the assay: Effect of lactam derivatives tested at dose of 100 mg/kg in the water- maze test (day 2). The assay is classed as functional. The method, boiled down: as §7
Assay [26] relates to Rattus norvegicus. Nature of the assay: Effect of tested at dose of 100 mg/kg in the water- maze test (day 1). The assay is classed as functional. The method, boiled down: as §7
Assay [27] has as its system Rattus norvegicus. Nature of the assay: Effect of tested at dose of 100 mg/kg in the water- maze test (day 3). The assay is classed as functional. The method, boiled down: as §7
For assay [28], the system named is Rattus norvegicus. Nature of the assay: Effect of tested at dose of 100 mg/kg in the water- maze test after 15 minutes (day 4). The assay is classed as functional. Put shortly: as §7
Assay [29] has as its system Rattus norvegicus. Nature of the assay: Effect of tested at dose of 100 mg/kg in the water- maze test (day 2). The assay is classed as functional. The method, boiled down:
as §7

The subject of assay [30] is Rattus norvegicus. Nature of the assay: Effect of tested at dose ofv 100 mg/kg in the water- maze test (day 2). Format: functional. Put shortly:
as §7

Assay [31] has as its system Rattus norvegicus. Nature of the assay: Effect of lactam derivatives tested at dose of 100 mg/kg in the water- maze test (day 1). Format: functional. The method, boiled down:
as §7

For the compound `CCOC(=O)C1CNC(=O)CC1C(=O)OCC` (stereo in doubt; 4) [listing 1 of 2 here], the Activity with Mus musculus [1] is on record as 0%; in the assay on Mus musculus [2], 0%; in the assay on Mus musculus [3], 3.3; in the assay with Mus musculus [4], 1; in the assay on Mus musculus [5], 20; with Mus musculus [6], 20.4. In addition, the Activity with Mus musculus [7] worked out at 3410.5; in the assay with Mus musculus [8] it was 112.8; with Mus musculus [9] it was 75.8; with Mus musculus [10], 2522.

`CCOC(=O)C1CNC(=O)CC1C(=O)OCC` (stereo in doubt; 4) [listing 2 of 2 here] showed a Retention in the assay with Rattus norvegicus [11] of 100%. Also, the Retention time in the assay with Rattus norvegicus [12] amounted to 44.2 s.

For the compound `CCOC(=O)C1CNC(=O)CC1C(=O)OCC` (stereo in doubt; 5) [listing 1 of 2 here], the Activity in the assay with Mus musculus [13] turned out to be 40%; in the assay on Mus musculus [14], 0%; with Mus musculus [15], 16.4; with Mus musculus [16], 0.8; in the assay on Mus musculus [17], 8.9%; in the assay on Mus musculus [18] it was 782. Also, the Activity was 3025.2 in the assay with Mus musculus [7], below 7 with Mus musculus [19] and 65.1 in the assay on Mus musculus [20].

In the assay with Rattus norvegicus [11], `CCOC(=O)C1CNC(=O)CC1C(=O)OCC` (stereo in doubt; 5) [listing 2 of 2 here] displayed a Retention of 100%. In the assay on Rattus norvegicus [12], the Retention time is 47.2 s.

Take `NC(=O)CN1CCCC1=O` [PIRACETAM]: the Activity in the assay on Mus musculus [13] was 0%; in the assay with Mus musculus [21], 1.7; in the assay on Mus musculus [5], 19.6; in the assay on Mus musculus [22], 79.9; in the assay with Mus musculus [10], 3764.3. For the same compound, the No. of errors in the assay on Rattus norvegicus [23] is 2.1; with Rattus norvegicus [24], 3.6; in the assay with Rattus norvegicus [25], 7.2 and 8.1; with Rattus norvegicus [26], 7.6 and 9.1; in the assay on Rattus norvegicus [27] it was 3.5 and 5; with Rattus norvegicus [28] it was 3.2. Moreover, the Speed of performance with Rattus norvegicus [23] is 235.7; with Rattus norvegicus [24], 197.6; with Rattus norvegicus [27], 249 and 250.1; in the assay with Rattus norvegicus [28], 251; with Rattus norvegicus [29], 291.5; with Rattus norvegicus [30], 282.7. The Speed of performance in the assay with Rattus norvegicus [31] is 272.2 and 265. In the assay with Rattus norvegicus [11], this compound had a Retention of 100%. Also, the Retention time in the assay with Rattus norvegicus [12] was found to be 43.2 s.
